Assay results reported in ChEMBL document CHEMBL4325875, “Computer-aided design, synthesis and biological characterization of novel inhibitors for PKMYT1” (Eur J Med Chem, 2019).
pIC50, pKi: −log10 of the molar value.

Legend:
[1] = biological target: T1, Membrane-associated tyrosine- and threonine-specific cdc2-inhibitory kinase (Homo sapiens, UniProt Q99640); assay: […] from PKMYT1 kinase domain (unknown origin) by fluorescence polarization binding assay
T1 sequence (Q99640 whole entry): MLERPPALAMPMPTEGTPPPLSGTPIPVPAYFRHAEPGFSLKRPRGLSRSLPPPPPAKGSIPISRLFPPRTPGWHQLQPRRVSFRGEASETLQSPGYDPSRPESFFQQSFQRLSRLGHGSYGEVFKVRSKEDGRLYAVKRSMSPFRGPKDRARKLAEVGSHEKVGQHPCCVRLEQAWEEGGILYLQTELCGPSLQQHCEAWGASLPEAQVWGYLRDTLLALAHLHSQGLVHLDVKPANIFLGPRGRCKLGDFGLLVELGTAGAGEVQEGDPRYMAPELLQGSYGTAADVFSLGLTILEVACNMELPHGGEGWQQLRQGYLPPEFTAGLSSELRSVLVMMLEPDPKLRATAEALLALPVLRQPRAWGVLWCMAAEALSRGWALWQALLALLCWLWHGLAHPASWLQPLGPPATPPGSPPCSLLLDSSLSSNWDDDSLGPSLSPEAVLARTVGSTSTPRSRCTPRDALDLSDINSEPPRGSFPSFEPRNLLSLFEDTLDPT

[2] = biological target: T2, Membrane-associated tyrosine- and threonine-specific cdc2-inhibitory kinase (Homo sapiens) (UniProt Q99640); assay: Displacement of (6-FAM)KI(pY)VV from PKMYT1 kinase domain (unknown origin) at 20 uM by fluorescence polarization binding assay relative to control
T2 sequence (whole entry): T1 sequence (Q99640 whole entry)
Method in brief: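 PKMYT1 kinase domain (recombinantly expressed and purified) used in a fluorescence anisotropy binding assay with a fluorescently labelled ATP-competitive tracer. Each compound screened at 20 μM in triplicate. Dasatinib 10 μM served as inhibitory control and 1% DMSO as vehicle control. Compounds giving >60% tracer displacement were retested at 20 and 5 μM in triplicate.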

[3] = biological target: T1, Membrane-associated tyrosine- and threonine-specific cdc2-inhibitory kinase; assay: Displacement of (6-FAM)KI(pY)VV from full length PKMYT1 (unknown origin) by fluorescence polarization immuno assay
Method in brief: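 Full-length PKMYT1, expressed and purified, was tested in the fluorescence polarization-based activity assay (FPIA) to give IC50 and Ki. Controls were 10 μM dasatinib and 1% DMSO. Anisotropy r was calculated, and Δr was taken as the difference between the PKMYT1 reaction and the reaction without PKMYT1. Data are given as means ± SEM.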

Row | pIC50 [1] | inhibition [2] [%] | pIC50 [3] | pKi [1] | SMILES
1 | 5.22 | 100 | 5.81 |  | CSc1cnc(Nc2ccc(N3CCOCC3)cc2)nc1Nc1cccc(O)c1
2 | 5.20 | 100 | 6.02 |  | CNC(=O)c1ccccc1Nc1nc(Nc2ccc(N3CCOCC3)cc2)ncc1OC
3 | 5.03 | 100 | 6.51 |  | COc1cnc(Nc2ccc(N3CCOCC3)cc2)nc1Nc1ccc(C)c(O)c1
4 |  | 27 |  |  | COc1ccc(Nc2nc(Nc3ccc(N4CCOCC4)cc3)ncc2Br)cc1O
5 |  | < 10 |  |  | Oc1ccc(Cl)c(Nc2nc(Nc3ccc(N4CCOCC4)cc3)ncc2Cl)c1
6 |  | 13 |  |  | CSc1cnc(Nc2ccc(N3CCOCC3)cc2)nc1Nc1cc(C)ccc1Cl
7 |  | 39.7 |  |  | COc1ccc(Nc2nc(Nc3ccc(N4CCOCC4)cc3)ncc2OC)cc1O
8 |  | 74.8 |  |  | COc1cnc(Nc2ccc(N3CCOCC3)cc2)nc1Nc1cccc(O)c1
9 |  |  |  | 5.87 | Cc1cc(Nc2ncc3cc(-c4c(Cl)cccc4Cl)c(=O)n(C)c3n2)ccc1F
10 |  | 26.7 |  |  | Cc1ccc(Nc2nc(Nc3ccc(N4CCOCC4)cc3)ncc2Br)cc1O
11 |  | < 10 |  |  | Cc1ccc(Nc2nc(Nc3ccc(N4CCOCC4)cc3)ncc2OCc2ccccc2)cc1O
12 | 5.22 | 75 | 6.21 |  | Oc1cccc(Nc2nc(Nc3ccc(N4CCOCC4)cc3)ncc2Cl)c1
13 |  | 21.1 |  |  | Oc1cccc(Nc2nc(Nc3ccc(N4CCOCC4)cc3)ncc2Br)c1
14 |  | < 10 |  |  | Oc1cccc(Nc2nc(Nc3ccc(N4CCOCC4)cc3)nc3c2SCC3)c1
15 |  | < 10 |  |  | Cc1cnc(Nc2ccc(N3CCOCC3)cc2)nc1Nc1cc(O)ccc1Cl
16 |  | < 10 |  |  | Cc1cnc(Nc2ccc(N3CCOCC3)cc2)nc1Nc1cccc(O)c1
